Experimental data as given in ChEMBL document CHEMBL3621107, “Ring fusion strategy for synthesis and lead optimization of sulfur-substituted anthra[1,2-c][1,2,5]thiadiazole-6,11-dione derivatives as promising scaffold of antitumor agents” (Eur J Med Chem, 2015).

Assays:
Assay type in all cases: functional
CCRF-CEM = assay: Cytotoxicity against human CCRF-CEM cells after 48 hrs by SRB assay
Method in brief: (§1)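 NCI-60 human tumour cell panel screen, second stage, run by the NCI Developmental Therapeutics Program. Compounds were tested at five concentrations (0.01, 0.1, 1, 10 and 100 μM). Percentage growth was plotted against log10 concentration for each cell line. GI50, TGI and LC50 were taken from these dose-response curves.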

MOLT-4 = assay: Cytotoxicity against human MOLT4 cells after 48 hrs by SRB assay; settings: MOLT-4, 48 h
Method in brief: (§2)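 Second-stage NCI-60 panel run by the NCI Developmental Therapeutics Program, covering nine tumour subpanels. Five concentrations were tested: 0.01, 0.1, 1, 10 and 100 μM. Percentage growth at each level was plotted against log10 drug concentration. GI50, TGI and LC50 were read from these dose-response curves. Subpanel MID values were divided into the full-panel MID to give selectivity ratios.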

SR = assay: Cytotoxicity against human SR cells after 48 hrs by SRB assay
Method in brief: (§3)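 NCI-60 five-dose study run by NCI DTP at 0.01, 0.1, 1, 10 and 100 µM. Percentage growth at each level was plotted against log10 concentration for each line, and GI50, TGI and LC50 were read from the dose-response curves.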

HOP-92 = assay: Cytotoxicity against human HOP92 cells after 48 hrs by SRB assay; settings: HOP-92, 48 h; method in brief: as §1
NCI-H322M = assay: Cytotoxicity against human NCI-H322M cells after 48 hrs by SRB assay; method in brief: as §2
NCI-H460 = assay: Cytotoxicity against human NCI-H460 cells after 48 hrs by SRB assay; settings: NCI-H460, 48 h; method in brief: as §2
HT-29 = assay: Cytotoxicity against human HT-29 cells after 48 hrs by SRB assay; settings: HT-29, 48 h; method in brief: as §1
KM12 = assay: Cytotoxicity against human KM12 cells after 48 hrs by SRB assay; settings: KM12, 48 h; method in brief: as §1
SW-620 = assay: Cytotoxicity against human SW620 cells after 48 hrs by SRB assay; settings: SW-620, 48 h; method in brief: as §3
SNB-75 = assay: Cytotoxicity against human SNB75 cells after 48 hrs by SRB assay; settings: SNB-75, 48 h; method in brief: as §3
U-251 = assay: Cytotoxicity against human U251 cells after 48 hrs by SRB assay; settings: U-251, 48 h; method in brief: as §3
LOX IMVI = assay: Cytotoxicity against human LOXIMVI cells after 48 hrs by SRB assay; settings: for CC50: read-out: LC50 (the source's name); method in brief: as §1
M14 = assay: Cytotoxicity against human M14 cells after 48 hrs by SRB assay; settings: M14, 48 h; method in brief: as §1
UACC-257 = assay: Cytotoxicity against human UACC257 cells after 48 hrs by SRB assay; settings: UACC-257, 48 h; method in brief: as §3
OVCAR-5 = assay: Cytotoxicity against human OVCAR5 cells after 48 hrs by SRB assay; settings: OVCAR-5, 48 h; method in brief: as §2
OVCAR-8 = assay: Cytotoxicity against human OVCAR8 cells after 48 hrs by SRB assay; settings: OVCAR-8, 48 h; for CC50: read-out: LC50 (the source's name); method in brief: as §2
NCI/ADR-RES = assay: Cytotoxicity against human NCI/ADR-RES cells after 48 hrs by SRB assay; method in brief: as §2
786-0 = assay: Cytotoxicity against human 786-0 cells after 48 hrs by SRB assay; settings: 786-0, 48 h; method in brief: as §1
CAKI-1 = assay: Cytotoxicity against human Caki1 cells after 48 hrs by SRB assay; settings: CAKI-1, 48 h; method in brief: as §1
RXF 393 = assay: Cytotoxicity against human RXF393 cells after 48 hrs by SRB assay; settings: RXF 393, 48 h; method in brief: as §2
SN12C = assay: Cytotoxicity against human SN12C cells after 48 hrs by SRB assay; settings: for CC50: read-out: LC50 (the source's name); method in brief: as §2
PC-3 = assay: Cytotoxicity against human PC3 cells after 48 hrs by SRB assay; settings: PC-3, 48 h; method in brief: as §2
DU-145 = assay: Cytotoxicity against human DU145 cells after 48 hrs by SRB assay; settings: DU-145, 48 h; method in brief: as §1
MCF7 = assay: Cytotoxicity against human MCF7 cells after 48 hrs by SRB assay; settings: MCF7, 48 h; method in brief: as §1
MDA-MB-231 = assay: Cytotoxicity against human MDA-MB-231 cells after 48 hrs by SRB assay; settings: MDA-MB-231, 48 h; method in brief: as §2
BT-549 = assay: Cytotoxicity against human BT549 cells after 48 hrs by SRB assay; settings: BT-549, 48 h; method in brief: as §1
MDA-MB-468 = assay: Cytotoxicity against human MDA-MB-468 cells after 48 hrs by SRB assay; settings: MDA-MB-468, 48 h; method in brief: as §2
[1] = Cytotoxicity against human renal cancer cells assessed as growth inhibition after 48 hrs by SRB assay; settings: Cancer cell lines
Method in brief: (§4)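 Values come from the NCI-60 five-dose panel (0.01–100 µM). The subpanel MID is the mean GI50 over the lines of that tumour subpanel. The selectivity ratio is the full-panel MID divided by the subpanel MID; 3–6 is rated moderate and >6 high.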

[2] = Cytotoxicity against human prostate cancer cells assessed as growth inhibition after 48 hrs by SRB assay; settings: Cancer cell lines; method in brief: as §4
[3] = Cytotoxicity against human breast cancer cells assessed as growth inhibition after 48 hrs by SRB assay; settings: Cancer cell lines; method in brief: as §4

## O=C1c2ccccc2C(=O)c2c1cc(Sc1cccc(Cl)c1)c1nsnc21
CCRF-CEM
  GI50: 0.56 µM
  LC50: > 100 µM
  TGI: 6.26 µM
MOLT-4
  GI50: 0.64 µM
  LC50: > 100 µM
  TGI: 3.27 µM
SR
  GI50: 2 µM
  LC50: > 100 µM
  TGI: 8.09 µM
HOP-92
  GI50: 2.3 µM
  LC50 (concentration giving 50% net cell kill): 15.8 µM
  TGI: 5.23 µM
NCI-H322M
  GI50: 18.6 µM
  LC50 (concentration causing 50% net cell kill): 61.9 µM
  TGI: 33.9 µM
NCI-H460
  GI50: 4.29 µM
  LC50 (concentration killing 50% of cells): 75.8 µM
  TGI: 18.9 µM
HT-29
  GI50: 20.1 µM
  LC50: 100 µM
  TGI: 66.7 µM
KM12
  GI50: 12 µM
  LC50 (concentration killing 50% of cells): 65.7 µM
  TGI: 28 µM
SW-620
  GI50: 2.29 µM
  LC50 (50% lethal concentration): 28.3 µM
  TGI: 5.21 µM
SNB-75
  GI50: 1.99 µM
  LC50 (concentration killing 50% of cells): 23.7 µM
  TGI: 6.23 µM
U-251
  GI50: 1.7 µM
  LC50: 9.39 µM
  TGI: 4 µM
LOX IMVI
  GI50: 0.54 µM
  TGI: 2.08 µM
  CC50: 5.73 µM
M14
  GI50: 1.66 µM
  LC50: 6.94 µM
  TGI: 3.39 µM
UACC-257
  GI50: 1.52 µM
  LC50: 6.54 µM
  TGI: 3.15 µM
OVCAR-5
  GI50: 2.74 µM
  LC50: 68.2 µM
  TGI: 6.08 µM
OVCAR-8
  GI50: 0.59 µM
  TGI: 2.26 µM
  CC50: 6.81 µM
NCI/ADR-RES
  GI50: 0.5 µM
  LC50 (concentration killing 50% of cells): > 100 µM
  TGI: 4.59 µM
786-0
  GI50: 2.91 µM
  LC50 (concentration killing 50% of cells): 31.1 µM
  TGI: 8.97 µM
CAKI-1
  GI50: 2.67 µM
  LC50 (concentration causing 50% net cell kill): > 100 µM
  TGI: 9.15 µM
RXF 393
  GI50: 2.15 µM
  LC50 (concentration killing 50% of cells): 10.9 µM
  TGI: 4.7 µM
SN12C
  GI50: 1.05 µM
  TGI: 2.58 µM
  CC50: 6.35 µM
PC-3
  GI50: 2.27 µM
  LC50 (concentration killing 50% of cells): 69.9 µM
  TGI: 11.8 µM
DU-145
  GI50: 2.27 µM
  LC50: 14.3 µM
  TGI: 5.09 µM
MCF7
  GI50: 1.3 µM
  LC50 (concentration killing 50% of cells): 8.78 µM
  TGI: 3.37 µM
MDA-MB-231
  GI50: 0.37 µM
  LC50 (concentration killing 50% of cells): 31.6 µM
  TGI: 4.1 µM
BT-549
  GI50: 3.27 µM
  LC50: 40.3 µM
  TGI: 15.1 µM
MDA-MB-468
  GI50: 0.95 µM
  LC50: 5.1 µM
  TGI: 2.23 µM
[1]
  GI50: 3.81 µM
[2]
  GI50: 2.27 µM
[3]
  GI50: 1.52 µM

## O=C1c2ccccc2C(=O)c2c1cc(Sc1ccccc1Br)c1nsnc21
CCRF-CEM
  GI50: 4.88 µM
  LC50: > 50 µM
  TGI: > 50 µM
MOLT-4
  GI50: 7.21 µM
  LC50: > 50 µM
  TGI: 41.2 µM
SR
  GI50: 17 µM
  LC50: > 50 µM
  TGI: > 50 µM
HOP-92
  GI50: 18.4 µM
  LC50 (concentration giving 50% net cell kill): > 50 µM
  TGI: > 50 µM
NCI-H322M
  GI50: > 50 µM
  LC50 (concentration causing 50% net cell kill): > 50 µM
  TGI: > 50 µM
NCI-H460
  GI50: 36.1 µM
  LC50 (concentration killing 50% of cells): > 50 µM
  TGI: > 50 µM
HT-29
  GI50: > 50 µM
  LC50: > 50 µM
  TGI: > 50 µM
KM12
  GI50: 41.9 µM
  LC50 (concentration killing 50% of cells): > 50 µM
  TGI: > 50 µM
SW-620
  GI50: 23.6 µM
  LC50 (50% lethal concentration): > 50 µM
  TGI: > 50 µM
SNB-75
  GI50: 14.9 µM
  LC50 (concentration killing 50% of cells): > 50 µM
  TGI: > 50 µM
U-251
  GI50: 10.9 µM
  LC50: > 50 µM
  TGI: 31.7 µM
LOX IMVI
  GI50: 12.6 µM
  TGI: > 50 µM
  CC50: > 50 µM
M14
  GI50: 17.4 µM
  LC50: > 50 µM
  TGI: > 50 µM
UACC-257
  GI50: 8.56 µM
  LC50: > 50 µM
  TGI: 20.9 µM
OVCAR-5
  GI50: 3.44 µM
  LC50: > 50 µM
  TGI: > 50 µM
OVCAR-8
  GI50: 11.1 µM
  TGI: > 50 µM
  CC50: > 50 µM
NCI/ADR-RES
  GI50: 10.4 µM
  LC50 (concentration killing 50% of cells): > 50 µM
  TGI: 36.9 µM
786-0
  GI50: 11.2 µM
  LC50 (concentration killing 50% of cells): > 50 µM
  TGI: 29.7 µM
CAKI-1
  GI50: 17.2 µM
  LC50 (concentration causing 50% net cell kill): > 50 µM
  TGI: > 50 µM
RXF 393
  GI50: 9.14 µM
  LC50 (concentration killing 50% of cells): 42.2 µM
  TGI: 19.6 µM
SN12C
  GI50: 10.5 µM
  TGI: 39.7 µM
  CC50: > 50 µM
PC-3
  GI50: 14.8 µM
  LC50 (concentration killing 50% of cells): > 50 µM
  TGI: > 50 µM
DU-145
  GI50: 21.5 µM
  LC50: > 50 µM
  TGI: > 50 µM
MCF7
  GI50: 7.28 µM
  LC50 (concentration killing 50% of cells): 37.8 µM
  TGI: 16.6 µM
MDA-MB-231
  GI50: 7.52 µM
  LC50 (concentration killing 50% of cells): > 50 µM
  TGI: 37.3 µM
BT-549
  GI50: 20.5 µM
  LC50: > 50 µM
  TGI: > 50 µM
MDA-MB-468
  GI50: 0.95 µM
  LC50: 4.2 µM
  TGI: 2 µM
[1]
  GI50: 14.5 µM
[2]
  GI50: 18.2 µM
[3]
  GI50: 9.62 µM
